Results of several laboratories.
Lines come from different studies, so protocols differ.
Effect on: microbial growth

Structure (SMILES) | organism | assay | test system | conditions | MIC
CCCCCCC/C=C/C(=O)N1C(=O)/C(=C(/C)O)C(=O)C1CCC(=O)O (stereo not drawn) | Stenotrophomonas maltophilia |  | ATCC13637 |  | 200 µg/mL
Cc1ncc([N+](=O)[O-])n1CCO | Bifidobacterium | agar dilution |  | 48 h | > 16 µg/mL
CCCCCCC/C=C/C(=O)N1C(=O)/C(=C(\O)c2ccncc2)C(=O)C1CC(C)C (stereo not drawn) | Stenotrophomonas maltophilia |  | ATCC13637 |  | 200 µg/mL
C/C(=C\c1ccc(C#N)cc1)C(=O)Nc1ccc(C(=O)N[C@@H](CC(N)=O)C(=O)Nc2ccc(C(=O)Nc3ccc(C(=O)Nc4ccc(C(=O)O)cc4)c(O)c3OC(C)C)cc2)cc1 | Klebsiella aerogenes |  | DSM30053 |  | 0.25 µg/mL
CCCCCCC/C=C/C(=O)N1CC(=O)/C(=C(\C)O)C1=O | Stenotrophomonas maltophilia |  | ATCC13637 |  | 100 µg/mL
O=C1NC(=S)N/C1=C\c1c2ccccc2c(-c2ccc(N(c3ccccc3)c3ccccc3)cc2)c2ccccc12 | Streptococcus mutans | broth dilution | ATCC25175 |  | > 1000 µg/mL
O=C(Nc1ccc2c(c1)OC(F)(F)O2)Nc1ccc(Cl)c(C(F)(F)F)c1 | Klebsiella aerogenes |  | DSM30053 |  | > 100 µM
CCCCCCC/C=C/C(=O)N1C(=O)/C(=C(\O)C2CCNCC2)C(=O)C1CC(C)C (stereo not drawn) | Stenotrophomonas maltophilia |  | ATCC13637 |  | 25 µg/mL
O=C1NC(=S)S/C1=C\c1ccc(-c2ccc(N(c3ccccc3)c3ccccc3)cc2)cc1 | Streptococcus mutans | broth dilution | ATCC25175 |  | 1000 µg/mL
CCc1cc(Nc2cc(=O)n(CCCCO)c(=O)[nH]2)ccc1C | Bifidobacterium | agar dilution |  | 48 h | > 32 µg/mL
O=C1NC(=S)N/C1=C\c1ccc(-c2ccc(N(c3ccccc3)c3ccccc3)cc2)c2ccccc12 | Streptococcus mutans | broth dilution | ATCC25175 |  | > 1000 µg/mL
O=C(O)c1cn(C2CC2)c2cc(N3CCNCC3)c(F)cc2c1=O | Klebsiella aerogenes |  | DSM30053 |  | 0.125 µg/mL
O=C1NC(=S)S/C1=C\c1ccc(-c2ccc(N(c3ccccc3)c3ccccc3)cc2)c2ccccc12 | Streptococcus mutans | broth dilution | ATCC25175 |  | 1000 µg/mL
CO[C@@H](C(N)=O)[C@H](NC(=O)c1ccc(NC(=O)c2ccc(C#N)cc2)cc1)C(=O)Nc1ccc(C(=O)Nc2ccc(C(=O)Nc3ccc(C(=O)O)cc3)c(O)c2OC(C)C)cc1 | Klebsiella aerogenes |  | DSM30053 |  | 2 µg/mL
CCCCCCC/C=C/C(=O)N1C(=O)/C(=C(\O)c2ccc(OCOCCOC)cc2)C(=O)C1CC(C)C (stereo not drawn) | Stenotrophomonas maltophilia |  | ATCC13637 |  | 200 µg/mL
